Measurements taken from ChEMBL document CHEMBL3352635 (Bioorg Med Chem Lett, 2014).
Calls of active or inactive are those of the source. The calls are words filed in the database; no cut-off is given here.

Experiments:
[1] = AUC in Sprague-Dawley rat at 44.83 mg/kg, po; assay type: ADME, organism-based; set-up: dose 44.83 mg/kg, route oral; settings: plasma
Procedure, shortened: (§1)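 Plasma parent-drug concentration followed over time up to 8 h. AUC in µg*h/mL from the concentration–time profile. Cmax and Tmax taken from the profile.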

[2] = Half life in simulated gastric fluid at pH 1.2 by HPLC analysis; assay type: ADME
Procedure, shortened: (§2)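 Compounds incubated at 37 °C in simulated gastric fluid (pH 1.2), simulated intestinal fluid (pH 6.8) or 100% human plasma for up to 180 min. […] Half-life estimated from the decay.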

Rattus norvegicus [3] = test: Antiinflammatory activity in Sprague-Dawley rat assessed as plasma nitrate/nitrite AUC at 41.60 mg/kg, po by Griess assay (reference value: 371.1 uM.h); assay type: functional, organism-based; set-up: dose 41.6 mg/kg
Procedure, shortened: (§3)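 Sprague–Dawley rats given compounds orally, with vehicle-dosed controls. […] Plasma nitrate/nitrite (NOx) measured by the Griess method as an indirect measure of NO released, over 8 h (sampling included 1, 2, 4 and 6 h). Plasma nitrate/nitrite AUC in µM*h.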

Rattus norvegicus [4] = test: Antiinflammatory activity in Sprague-Dawley rat assessed as plasma nitrate/nitrite at 41.60 mg/kg, po after 1 hr; assay type: functional; settings: dose 41.6 mg/kg; procedure, shortened: as §3
Rattus norvegicus [5] = test: Antiinflammatory activity in Sprague-Dawley rat assessed as plasma nitrate/nitrite at 41.60 mg/kg, po after 2 hrs; assay type: functional; settings: dose 41.6 mg/kg; procedure, shortened: as §3
Rattus norvegicus [6] = test: Antiinflammatory activity in Sprague-Dawley rat assessed as plasma nitrate/nitrite at 41.60 mg/kg, po after 4 hrs; assay type: functional, organism-based; set-up: dose 41.6 mg/kg; procedure, shortened: as §3
Rattus norvegicus [7] = test: Antiinflammatory activity in Sprague-Dawley rat assessed as plasma nitrate/nitrite at 41.60 mg/kg, po after 6 hrs relative to control; assay type: functional, organism-based; set-up: dose 41.6 mg/kg; procedure, shortened: as §3
Rattus norvegicus [8] = test: Toxicity in rat assessed as gastric lesion and ulcer area at 138.67 mg/kg, po after 5 hrs; assay type: organism-based, Stomach; set-up: dose 138.67 mg/kg, route oral; settings: in vivo
[9] = Stability of the compound assessed as compound remaining at RT measured immediately; assay type: physicochemical; settings: read-out: Stability
Procedure, shortened: (§4)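 Solid-state storage stability at room temperature and at 50 °C, followed for up to 1 month (25 days for one compound). Remaining compound measured, along with the amounts of parent drug and salicylic acid generated.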

[10] = Stability of the compound assessed as compound remaining at 50 degC measured immediately; assay type: physicochemical; settings: read-out: Stability; procedure, shortened: as §4
[11] = Stability of the compound assessed as compound remaining at RT after 25 days; assay type: physicochemical; settings: read-out: Drug metabolism; procedure, shortened: as §4
[12] = Stability of the compound assessed as compound remaining at 50 degC after 25 days; assay type: physicochemical; settings: read-out: Drug metabolism; procedure, shortened: as §4
[13] = Metabolic stability in simulated gastric fluid assessed as compound remaining at pH 1.2 measured immediately by HPLC analysis; assay type: ADME; settings: read-out: Stability; procedure, shortened: as §2
[14] = Metabolic stability in simulated gastric fluid assessed as compound remaining at pH 1.2 after 5 mins by HPLC analysis; assay type: ADME; settings: read-out: Stability; procedure, shortened: as §2
[15] = Metabolic stability in simulated gastric fluid assessed as compound remaining at pH 1.2 after 10 mins by HPLC analysis; assay type: ADME; settings: read-out: Stability; procedure, shortened: as §2
[16] = Metabolic stability in simulated gastric fluid assessed as compound remaining at pH 1.2 after 15 mins by HPLC analysis; assay type: ADME; settings: read-out: Stability; procedure, shortened: as §2
[17] = Metabolic stability in simulated gastric fluid assessed as compound remaining at pH 1.2 after 30 mins by HPLC analysis; assay type: ADME; settings: read-out: Stability; procedure, shortened: as §2
[18] = Metabolic stability in simulated gastric fluid assessed as compound remaining at pH 1.2 after 60 mins by HPLC analysis; assay type: ADME; settings: read-out: Stability; procedure, shortened: as §2
[19] = Metabolic stability in simulated gastric fluid assessed as compound remaining at pH 1.2 after 180 mins by HPLC analysis; assay type: ADME; settings: read-out: Stability; procedure, shortened: as §2
[20] = Metabolic stability in simulated gastric fluid assessed as compound remaining at pH 1.2 after 120 mins by HPLC analysis; assay type: ADME; settings: read-out: Stability; procedure, shortened: as §2
[21] = AUC in Sprague-Dawley rat at 30 mg/kg, po; assay type: ADME, organism-based; set-up: dose 30 mg/kg, route oral; settings: plasma; procedure, shortened: as §1
[22] = AUC in Wistar rat at 30 mg/kg, po; assay type: ADME, organism-based; set-up: dose 30 mg/kg, route oral; settings: plasma
Procedure, shortened: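 Single oral dosing in Wistar rats to compare […]. Aspirin at 30 mg/kg or the prodrug at 44.83 mg/kg (equimolar to 30 mg/kg aspirin). Plasma aspirin measured over time. AUC in µg*h/mL.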

Rattus norvegicus [23] = test: Toxicity in rat assessed as gastric lesion and ulcer area at 200 mg/kg, po after 5 hrs; assay type: organism-based, Stomach; set-up: dose 200 mg/kg, route oral; settings: in vivo
Rattus norvegicus [24] = test: Antiplatelet activity in Sprague-Dawley rat assessed as inhibition of TXB2 formation at 30 mg/kg, po od after 7 days by EIA relative to vehicle-treated control; assay type: functional; settings: 168 h
Procedure, shortened: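 Sprague–Dawley rats dosed orally once daily for 7 days with aspirin 30 mg/kg or prodrug 44.82 mg/kg (equimolar), with vehicle 1 ml/kg as control. Serum TXB2 levels estimated. Inhibition expressed as % reduction versus vehicle.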

half-life [2] [h] | remaining at 0 min [13] [%] | remaining at 5 min [14] [%] | remaining at 10 min [15] [%] | remaining at 0.25 h [16] [%] | remaining at 0.5 h [17] [%] | remaining at 1 h [18] [%] | remaining at 3 h [19] [%] | remaining at 2 h [20] [%] | SMILES | other results
< 0.5 | 100 | 85 | 75 | 65 | 33 | 0 | – | – | COc1ccc2cc([C@H](C)C(=O)OC(C)O[N+](=O)[O-])ccc2c1 (stereo not given in full) | AUC (Rattus norvegicus [3]): 687 µM·h; Activity (Rattus norvegicus [4]): 150 µM; Activity (Rattus norvegicus [5]): 120 µM; Activity (Rattus norvegicus [6]): inactive; Activity (Rattus norvegicus [7]): inactive; Activity (Rattus norvegicus [8]): 39 mm2; remaining at 0 days [9]: 99.1%; remaining at 0 days [10]: 99.1%; remaining at 600 h [11]: 98.9%; remaining at 600 h [12]: 99%
1 | 100 | 94 | 90 | 74 | 62 | 51 | 7 | 39 | CCC(OC(=O)[C@@H](C)c1ccc2cc(OC)ccc2c1)O[N+](=O)[O-] (stereo not given in full) | –
> 3 | 100 | 98 | 96 | 87 | 87 | 87 | 71 | 80 | CCCCC(OC(=O)[C@@H](C)c1ccc2cc(OC)ccc2c1)O[N+](=O)[O-] (stereo not given in full) | –

Further lines, the molecule ahead of its results:

SMILES | half-life [2] [h] | remaining at 0 min [13] [%] | remaining at 5 min [14] [%] | remaining at 10 min [15] [%] | remaining at 0.25 h [16] [%] | remaining at 0.5 h [17] [%] | remaining at 1 h [18] [%] | remaining at 3 h [19] [%] | remaining at 2 h [20] [%] | other results
CCC(OC(=O)c1ccccc1OC(C)=O)O[N+](=O)[O-] (stereo not given) | – | – | – | – | – | – | – | – | – | AUC [1]: 53600 ng·h/mL
CC(=O)Oc1ccccc1C(=O)O [ASPIRIN] | – | – | – | – | – | – | – | – | – | AUC [21]: 91100 ng·h/mL; AUC [22]: 437000 ng·h/mL; Activity (Rattus norvegicus [23]): 93 mm2; inhibition in vivo at 30 mg/kg (Rattus norvegicus [24]): 76%
